Laboratory results published in ChEMBL document CHEMBL3779825, “Design, Synthesis, and Structural Optimization of Lycorine-Derived Phenanthridine Derivatives as Wnt/β-Catenin Signaling Pathway Agonists” (J Nat Prod, 2016).
Calls of active or inactive are those of the source. The calls are words filed in the database; no cut-off is given here.

Key:
Format in all cases: cell-based
[1] = Activation of Wnt/beta-catenin signaling pathway in HEK293T cells in presence of Wnt3a-conditioned medium incubated for 6 hrs by luciferase reporter gene assay; details: Homo sapiens; HEK-293T
Outline: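 HEK293T cells were grown in DMEM with 10% heat-inactivated FBS at 37 °C in 5% CO2. Cells were seeded in 24-well plates and lipofected with 250 ng total plasmid per well: 20 ng TOPFlash, 25 ng EGFP-C1, and LacZ plasmid as filler. Luciferase luminescence was normalized to lysate GFP fluorescence. The value reported is the concentration doubling Wnt activation.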

[2] = Activation of Wnt/beta-catenin signaling pathway in HEK293T cells preincubated for 1 hr followed by Wnt3a stimulation and subsequent addition of compound measured after 6 hrs by luciferase reporter gene assay; details: Homo sapiens; HEK-293T
[3] = Activation of Wnt/beta-catenin signaling pathway in HEK293T cells assessed as increase in NKD1 expression at 5 to 20 uM in presence of Wnt3a-conditioned medium incubated for 6 hrs by quantitative real time PCR analysis; details: Homo sapiens, HEK-293T
Outline: (§1)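 HEK293T cells were grown in DMEM with 10% (v/v) heat-inactivated FBS at 37 °C in 5% CO2/95% air. Cells were exposed to compound together with control medium or Wnt3a-conditioned medium for 6 h.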

[4] = Activation of Wnt/beta-catenin signaling pathway in HEK293T cells assessed as increase in Axin-2 expression at 5 to 20 uM in presence of Wnt3a-conditioned medium incubated for 6 hrs by quantitative real time PCR analysis; details: Homo sapiens, HEK-293T; outline: as §1

SMILES	CD [1]	also measured
CCc1cccc2c1N(C)Cc1cc(OCc3cc(C)nn3C)c(OCc3cc(C)nn3C)cc1-2	inactive	
NCCn1cc(COc2cccc(OCc3cn(CCN)nn3)c2)nn1		Activity [1]: Active
CCc1cccc2c1N(C)Cc1cc(O)c(O)cc1-2	5 µM	
CCc1cccc2c1N(C)Cc1cc(OCc3ccc(-n4cccn4)cn3)c(OCc3ccc(-n4cccn4)cn3)cc1-2	inactive	
CCOc1cc2c(cc1OCC)-c1cccc(CC)c1N(C)C2	5 µM	
O=C1N[C@H]2[C@H](CS[C@H]2CCCCC(=O)ON2C(=O)CCC2=O)N1		Activity [1]: inactive
CCc1cccc2c1N(C)Cc1cc3c(cc1-2)OCO3	5 µM	
CCc1cccc2c1N(C)Cc1cc(OCc3cn(CCNC(=O)CCCC[C@@H]4SC[C@@H]5NC(=O)N[C@@H]54)nn3)c(OCc3cn(CCNC(=O)CCCC[C@@H]4SC[C@@H]5NC(=O)N[C@@H]54)nn3)cc1-2		CD [2]: 0.325 µM
CCc1cccc2c1N(C)Cc1cc(OCc3cn(CCNC(C)=O)nn3)c(OCc3cn(CCNC(C)=O)nn3)cc1-2	2.5 µM	Activity [3]: Active; Activity [4]: Active
CCc1cccc2c1N(C)Cc1cc(OCc3cc(C)n(C)n3)c(OCc3cc(C)n(C)n3)cc1-2	inactive	
C=Cc1cccc2c1N(C)Cc1cc(O)c(O)cc1-2	10 µM	
CCc1cccc2c1N(C)Cc1cc(OC)c(OC)cc1-2	2.5 µM	
C#CCOc1cc2c(cc1OCC#C)-c1cccc(CC)c1N(C)C2	5 µM	
NCCn1cc(COc2ccccc2OCc2cn(CCN)nn2)nn1		Activity [1]: Active
CCc1cccc2c1N(C)Cc1cc(OCc3cn(CCN)nn3)c(OCc3cn(CCN)nn3)cc1-2	1.25 µM	Activity [3]: Active; Activity [4]: Active
CCc1cccc2c1N(C)Cc1cc(OCc3cc4cc(Cl)ccc4s3)c(OCc3cc4cc(Cl)ccc4s3)cc1-2	inactive	Activity [3]: inactive; Activity [4]: inactive
[N-]=[N+]=NCCNC(=O)CCCC[C@@H]1SC[C@@H]2NC(=O)N[C@@H]21		Activity [1]: inactive
C=Cc1cccc2c1N(C)Cc1cc3c(cc1-2)OCO3	inactive	
CCc1cccc2c1N(C)Cc1cc(OCc3ccc(-c4ccccc4C(=O)OC)cc3)c(OCc3ccc(-c4ccccc4C(=O)OC)cc3)cc1-2	inactive	Activity [3]: inactive; Activity [4]: inactive
C=Cc1cccc2c1N(C)Cc1cc(OCC)c(OCC)cc1-2	inactive	
O=C(O)CCCC[C@@H]1SC[C@@H]2NC(=O)N[C@@H]21		Activity [1]: inactive
CCc1cccc2c1N(C)Cc1cc(OCc3cc(OC)cc(OC)c3)c(OCc3cc(OC)cc(OC)c3)cc1-2	inactive	
